{"source": "ChEMBL document CHEMBL1158533", "about": "“Pyrazolylthiazole as DeltaF508-cystic fibrosis transmembrane conductance regulator correctors with improved hydrophilicity compared to bithiazoles” (J Med Chem, 2010)", "key": {"[1]": {"biological_target": "Cystic fibrosis transmembrane conductance regulator (Homo sapiens, UniProt P13569)", "sequence (P13569 whole entry, looked up)": "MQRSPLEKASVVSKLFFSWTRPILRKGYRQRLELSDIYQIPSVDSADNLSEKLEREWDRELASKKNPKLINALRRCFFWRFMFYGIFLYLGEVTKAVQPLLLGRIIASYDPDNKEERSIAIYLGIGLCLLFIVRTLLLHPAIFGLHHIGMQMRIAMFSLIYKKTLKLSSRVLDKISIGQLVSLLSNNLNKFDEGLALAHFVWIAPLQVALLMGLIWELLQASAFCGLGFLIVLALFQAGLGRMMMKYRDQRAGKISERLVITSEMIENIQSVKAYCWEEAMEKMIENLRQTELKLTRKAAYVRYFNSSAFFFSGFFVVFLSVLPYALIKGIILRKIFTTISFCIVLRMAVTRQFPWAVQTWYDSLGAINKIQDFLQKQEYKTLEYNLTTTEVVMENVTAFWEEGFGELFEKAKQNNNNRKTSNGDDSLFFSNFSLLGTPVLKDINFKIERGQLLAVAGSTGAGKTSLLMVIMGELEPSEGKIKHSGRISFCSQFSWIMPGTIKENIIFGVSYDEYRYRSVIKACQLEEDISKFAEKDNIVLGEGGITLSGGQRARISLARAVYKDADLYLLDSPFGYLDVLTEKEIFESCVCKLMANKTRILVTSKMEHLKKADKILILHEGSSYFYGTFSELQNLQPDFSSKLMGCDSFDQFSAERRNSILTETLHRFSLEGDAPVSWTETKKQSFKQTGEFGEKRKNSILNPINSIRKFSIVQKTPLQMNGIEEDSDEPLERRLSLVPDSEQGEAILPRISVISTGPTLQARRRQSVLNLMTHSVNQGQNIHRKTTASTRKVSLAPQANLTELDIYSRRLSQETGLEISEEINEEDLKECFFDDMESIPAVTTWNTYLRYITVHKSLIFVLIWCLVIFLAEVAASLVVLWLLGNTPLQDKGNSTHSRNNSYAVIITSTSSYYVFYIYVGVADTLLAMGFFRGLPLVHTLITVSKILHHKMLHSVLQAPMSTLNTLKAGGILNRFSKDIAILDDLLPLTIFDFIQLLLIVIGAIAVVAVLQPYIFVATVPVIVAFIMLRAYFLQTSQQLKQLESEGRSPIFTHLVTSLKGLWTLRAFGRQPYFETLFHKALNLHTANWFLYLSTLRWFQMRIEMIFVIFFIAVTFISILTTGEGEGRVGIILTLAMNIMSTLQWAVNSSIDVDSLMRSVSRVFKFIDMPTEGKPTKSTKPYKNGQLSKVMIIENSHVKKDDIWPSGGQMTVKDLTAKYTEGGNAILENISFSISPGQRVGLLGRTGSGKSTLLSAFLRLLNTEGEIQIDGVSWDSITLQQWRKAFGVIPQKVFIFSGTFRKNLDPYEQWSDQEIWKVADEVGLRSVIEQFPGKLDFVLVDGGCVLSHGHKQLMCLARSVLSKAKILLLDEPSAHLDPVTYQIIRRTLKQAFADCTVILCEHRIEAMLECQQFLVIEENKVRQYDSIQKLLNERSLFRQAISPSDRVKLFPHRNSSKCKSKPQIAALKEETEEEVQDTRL", "experiment": "Binding affinity to human CFTR F508 deletion mutant expressed in FRT cells assessed as increase in iodine influx after 16 to 20 hrs by fluorescence assay", "assay_type": "cell-based", "procedure,_shortened": "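FRT cells stably coexpressing human ΔF508-CFTR and halide sensor YFP-H148Q/I152L, grown 24 h at 37 °C, then incubated 16–20 h with test compound. Washed in PBS, then 20 min in PBS with forskolin (20 μM) and genistein (50 μM). Fluorescence (ex 500, em 535 nm) recorded 2 s baseline, then 12 s after I⁻-substituted PBS addition; initial I⁻ influx rate from exponential regression; EC50 and Vmax from concentration dependence.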"}, "[2]": {"experiment": "Octanol-water partition coefficient, log P by reverse-phase HPLC analysis", "assay_type": "physicochemical", "procedure,_shortened": "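logP derived from reverse-phase HPLC capacity factor: logk from measured retention time, converted via a calibration curve of standards with known logP versus their logk values.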"}}, "data": [{"smiles": "COc1ccc(Cl)cc1Nc1nc(-c2sc(NC(=O)C(C)(C)C)nc2C)cs1", "values": [{"measurement": "EC50", "setting": "[1]", "value": 700, "unit": "nM"}]}, {"smiles": "COc1ccc(Cl)cc1Nc1nc2c(s1)CCCc1nc(NC(=O)C(C)(C)C)sc1-2", "values": [{"measurement": "EC50", "setting": "[1]", "value": 300, "unit": "nM"}]}, {"smiles": "COc1ccc(NC(=O)c2cc(-c3sc(NC(=O)C(C)(C)C)nc3C)n(-c3ccc(Br)cc3)n2)cc1", "values": [{"measurement": "logP", "setting": "[2]", "value": 5.52}, {"measurement": "EC50", "setting": "[1]", "value": 3400, "unit": "nM"}]}, {"smiles": "CCOC(=O)c1cc(-c2sc(NC(=O)C(C)(C)C)nc2C)nn1Cc1ccccc1", "values": [{"measurement": "EC50", "setting": "[1]", "value": 8500, "unit": "nM"}]}]}
